The text below walks through data of ChEMBL document CHEMBL4765343, “Design and synthesis of novel SCM-198 analogs as cardioprotective agents: Structure-activity relationship studies and biological evaluations” (Eur J Med Chem, 2020).

Calls of active or inactive are those of the source. No cut-off for these calls is given here.

Assay [1] deals with H9c2. The assay is described as follows: Antioxidant activity in rat H9c2 cells assessed as protection against H2O2-induced hypoxic injury by measuring cell viability at 1 uM preincubated for 4 hrs followed by H2O2 stimulation for 1 hr by MTT assay relative to control. The assay is classed as functional. The method, boiled down:
(§1)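 H9c2 cells at 1 × 10^5 cells/mL, 100 μL per well in triplicate, left 18 h. Compound diluted in DMSO; DMSO alone as negative control. 4 h pretreatment, then 400 nM H2O2 for 1 h. Medium removed and MTT added for 2-4 h, formazan dissolved in DMSO, absorbance at 570 nm. Medium-only wells gave the blank.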
(Formazan colour is commonly taken as a measure of viable cells.)

The test system of assay [2] is H9c2. In words: Antioxidant activity in rat H9c2 cells assessed as protection against H2O2-induced hypoxic injury by measuring cell viability at 10 uM preincubated for 4 hrs followed by H2O2 stimulation for 1 hr by MTT assay relative to control. It counts as functional. The method, boiled down:
as §1

The subject of assay [3] is H9c2. In words: Antioxidant activity in rat H9c2 cells assessed as protection against H2O2-induced hypoxic injury by measuring cell viability at ED50 concentration preincubated for 4 hrs followed by H2O2 stimulation for 1 hr by MTT assay relative to control. It counts as functional. To be noted: time 5 hrs. The method, boiled down: (§2)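 ED50 taken from log dose against % viability. Viability also reported at the EC50 concentration. Means ± SEM from three independent experiments.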

The subject of assay [4] is H9c2. In words: Cytoprotective activity against H2O2-induced injury in rat H9c2 cells assessed as reduction in LDH release at 10 uM preincubated for 4 hrs followed by H2O2 stimulation for 1 hr by LDH assay. The following applies: time 5.0 hrs. The assay is classed as functional, cell-based. The method, boiled down:
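Cells at 5 × 10^4 per well in triplicate, 18 h, then 4 h compound and 1 h H2O2. Model wells had H2O2 without compound; controls had DMSO. 50 μL medium mixed with 2X LDH assay buffer, kept in the dark at 22-25 °C for 10-30 min, read at 490-520 nm. Activity blank-subtracted, normalised to BCA protein of the lysed cells, and expressed relative to model wells.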

Assay [5] has as its system H9c2. In words: Antioxidant activity in rat H9c2 cells assessed as protection against H2O2-induced hypoxic injury by measuring cell viability preincubated for 4 hrs followed by H2O2 stimulation for 1 hr by MTT assay relative to control. To be noted: time 5 hrs, read-out: ED50 (the source's name). It counts as functional. The method, boiled down: as §2
In assay [6] the test system is H9c2. The assay is described as follows: Antiapoptotic activity in rat H9c2 cells assessed as restoration of H2O2-induced bcl-2 downregulation at 10 uM preincubated for 4 hrs followed by H2O2 stimulation for 1 hr by Western blotting analysis. It counts as functional, cell-based. The following applies: time 5.0 hrs. The method, boiled down: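 Serum-starved (12 h) H9c2 cells were pretreated 4 h, then exposed to 500 nM H2O2 in DMEM for 1 h. Lysis on ice with protease/phosphatase inhibitors, then 13,000 g at 4 °C for 15 min. 20 μg protein run on 8-12% SDS-PAGE and blotted to PVDF. Probed overnight at 4 °C for caspase-3, pro-caspase-3, Bcl-2 and GAPDH, with chemiluminescent detection.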

On to `COc1ccc(OC)c(C(=O)OCCCCNC(=N)N)c1`, for which the Activity in the assay with H9c2 [1] is listed as 53.3%; with H9c2 [2], 57.7%.

Consider `N=C(N)NCCCCOC(=O)C12CC3CC(CC(C3)C1)C2`, for which the values for the Activity in the assay with H9c2 [1] and in the assay on H9c2 [2] were 58.2% and 56.8%, respectively.

Regarding `N=C(N)NCCCCOC(=O)c1ccc2[nH]ccc2c1`, the Activity was found to be 51.8% with H9c2 [1] and 58.9% in the assay on H9c2 [2].

Take `COc1cc(C(=O)OC(C)CNC(=N)N)cc(OC)c1O` (stereo unspecified): the Activity in the assay on H9c2 [1] is on record as 52.2%; in the assay on H9c2 [2] it was 54.2%.

Take `N=C(N)NCCCCOC(=O)c1ccc(C(F)(F)F)cc1`: the figures for the Activity with H9c2 [1] and in the assay with H9c2 [2] were 54.2% and 51.7%, respectively.

Take `CC(=O)Oc1ccccc1C(=O)OCCCCNC(=N)N`: the values for the Activity in the assay on H9c2 [1] and in the assay with H9c2 [2] were 57.8% and 58.3%, respectively.

For `Cc1cccc(C(=O)OCCCCNC(=N)N)c1`, the Activity in the assay with H9c2 [3] is 57.4%; in the assay on H9c2 [1] it was 64.4%; in the assay on H9c2 [2], 65.8%. Also, the result with H9c2 [4] was inactive. Also, in the assay with H9c2 [5], the EC50 stood at 156 nM.

For `N=C(N)NCCCCOC(=O)c1ccco1`, the figures for the Activity with H9c2 [1] and in the assay with H9c2 [2] were 51.1% and 53.2%, respectively.

With `COc1cc(C(=O)OCCN2CCOCC2)cc(OC)c1O`, the results for the Activity in the assay on H9c2 [1] and in the assay on H9c2 [2] were 52.3% and 50.5%, respectively.

Take `CCN(CC)CCOC(=O)c1cc(OC)c(O)c(OC)c1`: the values for the Activity in the assay with H9c2 [3], in the assay on H9c2 [1] and in the assay with H9c2 [2] were 51.7%, 61.1% and 66.8%, respectively. The EC50 in the assay with H9c2 [5] came to 207 nM.

Consider `COc1cc(C(=O)OCCNC(=N)N)cc(OC)c1O`, for which the Activity with H9c2 [1] is on record as 53.6%; with H9c2 [2], 61.9%.

As for `CC(=O)Oc1cccc(C(=O)OCCCCNC(=N)N)c1`, the Activity was found to be 59.7% in the assay with H9c2 [1] and 62.8% in the assay with H9c2 [2].

For the molecule `COc1cc(C(=O)OCCCCNC(=N)N)ccc1OC(C)=O`, the figures for the Activity in the assay on H9c2 [1] and in the assay with H9c2 [2] were 63.4% and 56.4%, respectively.

For the molecule `N=C(N)NCCCCOC(=O)C1CCCCC1`, the Activity worked out at 52.4% in the assay with H9c2 [1] and 58.8% in the assay on H9c2 [2].

`COc1cc(C(=O)OCC2CCN(C(=N)N)CC2)cc(OC)c1OC(C)=O`: the Activity came to 42.7% in the assay on H9c2 [1] and 47% in the assay on H9c2 [2].

Turning to `COc1cc(C(=O)OCCCN(C)C)cc(OC)c1O`, the figures for the Activity in the assay on H9c2 [1] and in the assay with H9c2 [2] were 55.2% and 61.7%, respectively.

With `N=C(N)NCCCCOC(=O)c1c(F)cc(F)cc1F`, the Activity is given as 69.6% with H9c2 [1] and 60.7% in the assay with H9c2 [2].

For the molecule `COc1cc(C(=O)OCCCCCNC(=N)N)cc(OC)c1O`, the values for the Activity with H9c2 [1] and in the assay on H9c2 [2] were 58.9% and 50.1%, respectively.

For the molecule `COc1ccc(C(=O)OCCCCNC(=N)N)cc1`, the Activity in the assay with H9c2 [1] is 61.2%; in the assay on H9c2 [2], 58.6%.

With `COc1cc(C(=O)OCCCCNC(=N)N)cc(OC)c1OC(C)=O`, the Activity with H9c2 [1] came out at 52.3%; in the assay with H9c2 [2], 55.2%.

For the molecule `COc1cc(C(=O)OCCCCN)cc(OC)c1O`, the Activity was determined as 56.3% with H9c2 [1] and 56.2% in the assay with H9c2 [2].

Turning to `COc1cc(C(=O)OCC2CCN(C(=N)N)CC2)cc(OC)c1O`, the Activity in the assay on H9c2 [1] was 56.2%; in the assay with H9c2 [2], 61%.

As to `CC(=O)Oc1ccc(C(=O)OCCCCNC(=N)N)cc1`, the Activity with H9c2 [1] stood at 57.8%; in the assay with H9c2 [2] it was 52.7%.

In the case of `COc1cc(C(=O)OCCCNC(=N)N)cc(OC)c1O`, the Activity in the assay with H9c2 [1] came out at 50.1%; with H9c2 [2] it was 55.2%.

In the case of `COc1cc(OC)c(C(=O)OCCCCNC(=N)N)c(OC)c1`, the Activity with H9c2 [1] came out at 55.2%; in the assay on H9c2 [2], 53.4%.

`N=C(N)NCCCCOC(=O)c1ccc([N+](=O)[O-])cc1`: the Activity with H9c2 [1] was 67.7%; with H9c2 [2] it was 59.6%.

As for `N=C(N)NCCCCOC(=O)c1ccncc1`, the Activity in the assay on H9c2 [1] turned out to be 54%; with H9c2 [2], 53.2%.

With `COc1ccc(C(=O)OCCCCNC(=N)N)c(OC)c1OC`, the Activity in the assay on H9c2 [1] stood at 49.2%; in the assay with H9c2 [2], 57.8%.

Turning to `COc1cc(/C=C/C(=O)OCCCCNC(=N)N)cc(OC)c1OC`, the results for the Activity with H9c2 [1] and in the assay with H9c2 [2] were 55.4% and 61.4%, respectively.

In the case of `COc1cc(C(=O)OCCOCCNC(=N)N)cc(OC)c1O`, the figures for the Activity in the assay on H9c2 [3], with H9c2 [1] and in the assay with H9c2 [2] were 58.8%, 63.4% and 69.8%, respectively. Moreover, the outcome with H9c2 [6] was inactive. The EC50 in the assay with H9c2 [5] amounted to 151 nM.

Consider `COc1cc(C(=O)OCCCCCCNC(=N)N)cc(OC)c1O`, for which the Activity was 53.4% in the assay with H9c2 [1] and 58.9% with H9c2 [2].

In the case of `COc1cc(C(=O)OCCCCNC(=N)N)cc(OC)c1OC`, the Activity in the assay with H9c2 [1] was found to be 54.1%; in the assay on H9c2 [2], 53.3%.

Take `COc1cc(C(=O)OCCN(C)C)cc(OC)c1O`: the Activity was determined as 47.8% in the assay with H9c2 [1] and 48.5% in the assay with H9c2 [2].

Take `N=C(N)NCCCCO`: the Activity in the assay with H9c2 [1] stood at 46.8%; in the assay with H9c2 [2] it was 51.4%.
